Source: PubChem BioAssay
GRIN3A LBD mod = NR3A (human) ligand-binding domain modulation; NR3A LBD differential scanning fluorimetry, Tm shift; 0% = protein alone, 100% = glycine-bound protein; Tm shift relative to glycine control, % at 25 µM; 2.5% of 340,000 active;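 active = melting temperature shift of at least 10% of the positive control shift, at one fixed dose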
MPTP block = blocks calcium-induced mitochondrial swelling | AID 602449 | inhibition, % at 10 µM | isolated mouse mitochondria, Ca2+ swelling absorbance, 30 min | 1.4% of 360,000 active;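 active = inhibition of 50% or more, scaled per plate between neutral and stimulator controls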;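 note: 0% = DMSO wells given calcium and 100% = 1 mM EGTA wells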
EBI2 antag = EBI2 (human) antagonism | P32249 | EBI2 beta-arrestin recruitment, luminescence, 7a,25-OHC stimulated | inhibition, % at 5 µM | 0.81% of 360,000 active; in the data active = inhibition above about 38%;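 note: enzyme fragment complementation signal reports receptor beta-arrestin coupling in cells; 0% = agonist plus DMSO wells and 100% = wells without agonist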
Target sequence (P32249 whole entry, looked up, the tested form may be a part): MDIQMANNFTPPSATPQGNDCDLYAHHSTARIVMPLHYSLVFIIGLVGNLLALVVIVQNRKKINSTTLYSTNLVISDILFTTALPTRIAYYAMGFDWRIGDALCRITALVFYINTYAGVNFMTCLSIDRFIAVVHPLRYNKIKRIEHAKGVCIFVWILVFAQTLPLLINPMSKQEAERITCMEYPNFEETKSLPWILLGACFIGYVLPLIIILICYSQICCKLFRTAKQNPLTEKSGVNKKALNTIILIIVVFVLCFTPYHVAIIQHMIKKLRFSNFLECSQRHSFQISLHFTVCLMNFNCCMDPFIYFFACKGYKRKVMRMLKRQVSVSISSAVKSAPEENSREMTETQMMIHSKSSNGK
SENP1 FRET inh = SENP1 (human) catalytic domain inhibition; Q9P0U3; recombinant SENP1 catalytic domain, CyPet-SUMO1-YPet FRET cleavage; inhibition, % at 10 µM; 0.21% of 360,000 active;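 active = inhibition at least 30% at 10 µM, raw YFP signal under a set limit, fluorescence ratio 0.5 to 1.5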;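 note: 0% = enzyme with DMSO and 100% = no enzyme wells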
Target sequence (Q9P0U3 419-644 limits assumed): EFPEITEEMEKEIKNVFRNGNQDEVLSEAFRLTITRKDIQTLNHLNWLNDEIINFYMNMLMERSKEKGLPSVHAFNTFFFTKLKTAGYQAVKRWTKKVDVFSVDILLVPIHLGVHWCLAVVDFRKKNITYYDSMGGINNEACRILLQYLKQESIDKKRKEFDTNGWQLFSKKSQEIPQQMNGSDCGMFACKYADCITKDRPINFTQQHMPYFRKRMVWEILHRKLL
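Test system: hSENP1 catalytic domain, recombinant; Amount: 20 pM final SENP1 enzyme; Medium: Tris pH 8 buffer plus EDTA, NaCl, BME, BSA, NP40, catalase; Schedule: 50 min enzyme reaction, room temperature, light-protected; Technique: FRET fluorescence in CFP and YFP emission channels; Controls: no-enzyme wells low, DMSO-plus-enzyme wells high control.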
EBI2 conf = confirmation of human EBI2 receptor antagonists; shares compounds with EBI2 antag; EBI2 beta-arrestin luminescence, 7a,25-OHC antagonism; inhibition, % at 5 µM; 29% of 2,400 active; AID 651997;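 active = inhibition of at least 50%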
EBI2 ag = activates EBI2, counter-screen for EBI2 antagonists. shares compounds with EBI2 antag. EBI2-expressing cells, agonist mode, luminescence, 60 min; 0% vehicle, 100% 7α,25-dihydroxycholesterol control. activation, % at 5 µM. 2,400 tested, under 10 active. AID 652000;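 active = activation of at least 50%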
bGal counter = counter-screen for EBI2 antagonists: E. coli beta-galactosidase inhibition | 1% of 2,400 active | inhibition, % at 5 µM | shares compounds with EBI2 antag | purified beta-galactosidase, luminescent Galacton Star, 15 min;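 active = replicate-average signal at least 3 plate SD below neutral wells, shown as high inhibition, flagging enzyme-inhibiting false positives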;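 note: 0% = DMSO wells with enzyme and 100% = wells lacking enzyme; higher means stronger loss of beta-gal luminescence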
* marks the source's active call; other numbers are inactive results; . = not tested or not shown. The list is not random: actives were taken first. Their share in the collection is about 4.4%.

SMILES	GRIN3A LBD mod	MPTP block	EBI2 antag	SENP1 FRET inh	EBI2 conf	EBI2 ag	bGal counter
Cc1ccc(NC(=O)c2ccc(S(=O)(=O)N3CCCCC3)cc2)cc1	2	1	45*	-1	42	1	-1
COc1cccc(C(CNC(=O)c2ccc(Cl)c(S(=O)(=O)N3CCCC3)c2)N(C)C)c1 (centres undefined)	0	2	2	1	.	.	.
CCC(=O)Nc1cccc(C2=NOC3(C2)C[C@@H](C(N)=O)N(C(=O)C(c2ccccc2)c2ccccc2)C3)c1 (some centres undefined)	-3	-2	12	1	.	.	.
COc1cc2nc(CN3CCN(S(=O)(=O)c4ccccc4[N+](=O)[O-])CC3)[nH]c(=O)c2cc1OC	.	0	45*	3	31	1	4
CN(CC(=O)Nc1cccc(F)c1)C(=O)CSc1ccccc1	-3	-1	-4	2	.	.	.
Cc1nn(Cc2ccc(Cl)cc2Cl)c(C)c1NC(=O)c1ccc(COc2cc(Cl)ccc2Cl)o1	2	2	47*	2	35	0	9
CCOC(=O)c1oc2cc(O)cc(C)c2c1C	0	-1	0	5	.	.	.
CC(OC(=O)c1ccc2ccccc2c1)C(=O)N(C)Cc1ccccc1 (centres undefined)	-1	1	-6	1	.	.	.
COc1ccc(C2=CC(=O)C[C@H](c3ccc(Cl)cc3)C2)cn1	0	1	50*	2	40	0	-13
CN(C)C(=O)c1ccc(NC(=O)COC(=O)CCN=C2NS(=O)(=O)c3ccccc32)cc1	1	-3	10	0	.	.	.
Cc1cc(C(=O)CSc2ncnc3ccccc23)c(C)n1C1CC1	0	3	-1	-24	.	.	.
Cc1nc(C)c(-c2csc(Nc3ccc(F)cc3)n2)s1	15*	1	46*	1	52*	3	3
O=C(CCSc1ccc(Cl)cc1)NC12CC3CC(CC(C3)C1)C2	-6	46	54*	3	26	-1	-9
CCc1nn(C(C)C(=O)NCc2cccc(OC)c2)c(=O)c2cc3occc3n12 (centres undefined)	-8	0	-12	-1	.	.	.
CNC(=O)COc1ccccc1C(=O)Nc1ccc2c(c1)oc1ccccc12	0	12	14	-1	.	.	.
O=C(COc1ccccc1)N1CCN(C(=O)c2ccc([N+](=O)[O-])cc2)CC1	-2	0	53*	1	38	2	-6
O=C(Nc1cccnc1)c1ccc(COc2ccccc2Br)o1	-41	-1	-10	-1	.	.	.
CSCc1ccc(C(=O)NCc2ccc(C)cc2)cc1	0	1	64*	1	36	0	-12
COc1cc(/C=C(/C#N)C(=O)Nc2ccc(C)cc2)ccc1Oc1nc(Cl)ncc1F	-2	12	49*	-116	46	-1	-13
COc1ccc(CCCNC(=O)C2CCC(=O)N(Cc3ccc(Cl)cc3)C2)cc1 (centres undefined)	-1	0	49*	2	24	0	9
CCCc1cc(C(=O)N2CCN(c3ccccc3C)CC2)cs1	-3	1	63*	1	44	0	4
COc1ccc(NC(=O)CN(C)CC(=O)Nc2ccccc2SC)cc1	-1	1	2	3	.	.	.
S=c1[nH]c(-c2ccc(Br)cc2)cn1CCc1ccccc1	1	2	57*	-1	41	2	-1
CCOC(=O)c1nc(Nc2ccccc2)c2ccccc2n1	-1	0	-5	1	.	.	.
O=C(/C=C\c1cccs1)N1CCN(Cc2ccc3c(c2)OCO3)CC1	-5	2	75*	-2	54*	0	4
SMILES	GRIN3A LBD mod	MPTP block	EBI2 antag	SENP1 FRET inh	EBI2 conf	EBI2 ag	bGal counter
N#CC1=C(N)N(c2ncn[nH]2)C2=C(C(=O)CCC2)C1c1ccc(F)cc1 (centres undefined)	-3	9	7	-9	.	.	.
CN(C(=O)c1ccc(=O)n(Cc2ccc(Cl)cc2)c1)c1ccccc1	-2	-2	56*	1	36	-1	-14
Cc1ccc(CNC(=O)c2ccc(N(C)S(=O)(=O)c3ccccc3)cc2)cc1	1	0	83*	0	47	1	2
C=CCn1c(SCC(=O)NNC(=O)Nc2cccc(Cl)c2)nnc1-c1ccccc1	0	30	61*	0	11	-1	-10
COc1ccc([C@H]2CC(=O)C=C(c3ccc(SC)cc3)C2)cc1	0	0	71*	-9	47	0	-11
Cc1ccc(OCCNC(=O)Cc2ccc(F)cc2)cc1	0	1	50*	1	44	1	5
CCN(CC)C(=O)C1CCN(C(=O)c2oc3ccc(C)cc3c2C)CC1	4	1	80*	4	57*	3	6
O=C(c1ccc(Cl)cc1)C1CCN(C(=O)c2ccc(F)cc2)CC1	0	0	49*	-2	14	1	7
O=C(c1cccs1)N(Cc1nc2sc3c(c2c(=O)[nH]1)CCCC3)C1CCCC1	-14	0	1	-4	.	.	.
COc1ccc(OCc2nnc(SCC(=O)N3c4ccccc4Sc4ccc(Cl)cc43)o2)cc1	1	12	66*	1	54*	1	-1
Cc1ccnc(NC(=O)c2sc3cc(Cl)ccc3c2Cl)c1	-10	3	55*	-2	55*	-2	-11
CCC(C)(C)C1CCc2[nH]nc(C(=O)NC3CCCCC3)c2C1 (centres undefined)	-2	1	43*	1	14	0	-4
COc1ccc(-c2c[n+](CC(=O)OC3CC(C)CCC3C(C)C)c3n2CCC3)cc1 (centres undefined)	-2	0	-11	2	.	.	.
CC(Cc1cccs1)NC(=O)Nc1ccc(F)cc1 (centres undefined)	1	5	-2	-1	.	.	.
COc1ccc2c(CC(=O)Nc3ccc(OC)c(NS(=O)(=O)c4ccc(F)cc4)c3)coc2c1	-1	0	-1	-26	.	.	.
Cc1ccc(C(=O)NCCOc2ccc(Cl)cc2)cc1	-1	1	51*	12	22	-1	-8
CCOc1ccc(NC(=S)Nc2ccc(F)cc2)cc1	-8	0	59*	6	41	0	8
Cc1ccc(NC(=O)CCNC(=O)c2ccccc2Cl)cc1S(=O)(=O)N1CCOCC1	-3	-1	-11	2	.	.	.
